Tests used:
H9c2 [1] = experiment: Cytoprotective activity against OGD-induced ischemic cell death in rat H9c2 cells assessed as cell death at 10 uM for 30 mins by DAPI analysis; assay type: functional
Summary of the method: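 H9c2 rat heart cells grown in DMEM with 10% FBS and penicillin/streptomycin at 37 °C in 5% CO2. Compound added 30 min before and during oxygen-glucose deprivation. Cells fixed with 0.5% Triton X-100 in PBS for 15 min, then DAPI-stained. Nuclei counted by fluorescence microscopy in three random fields of at least 300 cells to give % dead cells. Mean ± SEM.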

H9c2 [2] = experiment: Cytoprotective activity against OGD-induced ischemic cell death in rat H9c2 cells assessed as cell death at 10 uM for 30 mins by LDH release assay; assay type: functional
Summary of the method: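 H9c2 rat heart cells grown in DMEM with 10% FBS and penicillin/streptomycin at 37 °C in 5% CO2. Pretreated with compound for 30 min, then kept on compound during oxygen-glucose deprivation. Cell death read as LDH released, expressed as a percentage of LDH released by full lysis with 0.1% Triton X-100. Mean ± SEM; Student's t-test.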

[3] = Cytoprotective activity against OGD-induced ischemic cell death in Sprague-Dawley rat primary cardiac myocytes assessed as inhibition of cell death treated for 6 hrs by counting DAPI-stained nuclei; details: Cardiac muscle cell

| SMILES | Activity (H9c2 [1]) [%] | Activity (H9c2 [2]) [%] | EC50 [3] [nM] |
| --- | --- | --- | --- |
| COC(=O)c1oc2ccccc2c1NC(=O)CSc1ccccc1Br | 13.63 | 41.01 |  |
| COC(=O)c1oc2ccccc2c1NC(=O)CSc1ccc(OC)cc1 | 9.73 | 40.34 | 752 |
| COC(=O)c1oc2ccccc2c1NC(=O)CSc1ccc(C)cc1 | 21.57 | 56.39 |  |
| COC(=O)c1oc2ccccc2c1NC(=O)CSc1ccc([N+](=O)[O-])cc1 | 6.18 | 30.21 | 532 |
| COC(=O)c1oc2ccccc2c1NC(=O)CSc1ccc(N)cc1 | 16.54 | 40.15 |  |
| COC(=O)c1oc2ccccc2c1NC(=O)COc1ccc(Br)cc1 | 13.17 | 36.17 | 1180 |
| COC(=O)c1oc2ccccc2c1NC(=O)CNc1ccc(Br)cc1 | 22.37 | 60.32 |  |
| COC(=O)c1oc2ccccc2c1NC(=O)CNc1ccccc1 | 21.04 | 62.76 |  |
| COC(=O)c1oc2ccccc2c1NC(=O)CCc1ccccc1 | 15.94 | 38.72 |  |
| COC(=O)c1oc2cccc(Cl)c2c1NC(=O)CSc1ccc(Br)cc1 | 8.94 | 35.48 | 630 |
| COC(=O)c1oc2cccc(Cl)c2c1NC(=O)CCSc1ccccn1 | 7.02 | 29.46 | 557 |
| COC(=O)c1oc2ccccc2c1NC(=O)CCSc1ccccn1 | 11.55 | 36.07 | 929 |
| COC(=O)c1sc2ccccc2c1NC(=O)CSc1ccc(Br)cc1 | 13.92 | 41.31 |  |
| COC(OC)[C@@]1(C)Oc2ccc(N)cc2[C@@H](N/C(=N/Cc2ccccc2)NC#N)[C@@H]1O | 15.54 | 43.33 | 1110 |
| COC(=O)c1oc2ccccc2c1NC(=O)CSc1ccc(Br)cc1 | 10.59 | 32.39 | 778 |
| COC(=O)c1oc2ccccc2c1NC(=O)CSc1ccccc1 | 15.97 | 40.93 |  |
| COC(=O)c1oc2ccccc2c1NC(=O)CSc1cccc(Br)c1 | 16.85 | 39.51 |  |

Source: ChEMBL document CHEMBL1268997, “Synthesis and biological evaluation of 3-substituted-benzofuran-2-carboxylic esters as a novel class of ischemic cell death inhibitors” (Bioorg Med Chem Lett, 2010)
